pIC50: −log10 of the molar value. The source made the active and inactive calls. No cut-off for these calls is given here.
Legend:
[1] = (§1) Inhibition of TNF-induced NF-kappaB-mediated IL6 promoter expression in mouse L929sA cells by luciferase reporter gene assay; assay type: cell-based
How it was run: (§2)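 Stably transfected mouse L929sA cells carrying p(IL-6κB)350hu.IL6P-luc+ (NFκB-responsive elements in front of a minimal IL-6 promoter), pretreated 1 h with compound over a concentration range, then given 2000 IU/ml TNF for 6 h. Luciferase in lysates was normalized to co-expressed β-galactosidase (chemiluminescent) and protein.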

[2] = target: T1, Inhibitor of nuclear factor kappa-B kinase subunit beta (Mus musculus) (UniProt O88351); experiment: Induction of IKK-beta-hyperphosphorylation in TNF-stimulated mouse L929sA cells at 2.8 ug/ml by Western blot
T1 sequence (whole entry): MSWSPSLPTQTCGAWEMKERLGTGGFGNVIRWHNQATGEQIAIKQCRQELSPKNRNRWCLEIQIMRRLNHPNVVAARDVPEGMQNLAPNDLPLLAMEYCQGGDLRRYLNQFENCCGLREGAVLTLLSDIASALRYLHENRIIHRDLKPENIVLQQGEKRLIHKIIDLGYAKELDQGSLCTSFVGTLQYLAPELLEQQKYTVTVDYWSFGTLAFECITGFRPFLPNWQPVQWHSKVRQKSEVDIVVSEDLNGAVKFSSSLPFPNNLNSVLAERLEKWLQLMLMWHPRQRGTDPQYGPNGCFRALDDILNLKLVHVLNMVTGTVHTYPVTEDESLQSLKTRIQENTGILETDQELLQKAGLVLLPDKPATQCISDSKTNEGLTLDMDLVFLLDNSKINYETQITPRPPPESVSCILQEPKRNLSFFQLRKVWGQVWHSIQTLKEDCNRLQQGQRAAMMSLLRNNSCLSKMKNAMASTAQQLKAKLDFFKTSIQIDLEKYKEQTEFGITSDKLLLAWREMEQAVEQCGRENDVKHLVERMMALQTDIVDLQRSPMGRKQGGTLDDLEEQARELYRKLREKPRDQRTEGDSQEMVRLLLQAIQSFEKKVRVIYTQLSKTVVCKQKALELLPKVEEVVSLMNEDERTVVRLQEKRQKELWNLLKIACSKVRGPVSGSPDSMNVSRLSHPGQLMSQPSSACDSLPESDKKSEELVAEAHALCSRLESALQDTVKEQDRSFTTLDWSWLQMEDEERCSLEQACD

[3] = target: T1, Inhibitor of nuclear factor kappa-B kinase subunit beta (Mus musculus); experiment: Induction of IKK-beta-mediated IkappaBalpha degradation in TNF-stimulated mouse L929sA cells at 2.8 ug/ml by Western blot
L929sA [4] = experiment: as §1; assay type: cell-based; how it was run: as §2
Mus musculus [5] = experiment: Reduction of IL6 protein level in ip dosed zymosan-induced C57BL/6J mouse inflamed paw model measured 6 hrs after zymosan challenge; assay type: functional, organism-based
How it was run: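 Mice (six per group) pretreated ip with 0.5 mg/mouse in Me2SO, DEX 150 µg/mouse or Me2SO 60 µl/mouse, 30 min before footpad zymosan. Blood drawn by retro-orbital sinus puncture under isoflurane 6 h after zymosan; IL-6 quantified by 7TD1 cell growth-stimulation bioassay. Groups compared with control by ANOVA, p<0.05 significant.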

L929sA [6] = experiment: Reversal of inhibition of TNF-induced NFkappaB/DNA binding in mouse L929sA cells at 2.8 ug/ml in presence of 250 uM dithiothreitol by electrophoretic mobility shift assay; assay type: cell-based
How it was run: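 L929sA cells co-treated 1 h with 2.8 µg/ml and 250 µM DTT, then 2000 IU/ml TNF for 30 min. Equal protein from total extracts incubated 25 min with a 32P-labeled NFκB-specific oligonucleotide (labeled with [α-32P]dCTP by Klenow) for EMSA.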

[7] = target: T1, Inhibitor of nuclear factor kappa-B kinase subunit beta (Mus musculus); experiment: Reversal of induction of IKK-beta-hyperphosphorylation in TNF-stimulated mouse L929sA cells at 2.8 ug/ml in presence of 5 mM dithiothreitol
Mus musculus [8] = experiment: Antiinflammatory activity against ip dosed zymosan-induced C57BL/6J mouse inflamed paw model assessed as effect on paw swelling administered 30 mins before zymosan challenge; assay type: functional, organism-based
How it was run: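 Male/female not stated; 8-week-old C57BL/6J mice, 10 per group. 60 µl ip of 0.5 mg/mouse in Me2SO (vehicle group: Me2SO alone; DEX 150 µg/mouse as comparator), then 30 min later zymosan (15 mg/ml in PBS) sc into right footpad, left footpad uninjected. Thickness of both footpads measured by caliper at 6, 12, 24 and 48 h; read-out is injected minus non-injected difference.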

Row | Activity [7] | Structure (SMILES) | pIC50 [1] | Activity [2] | Activity [3] | Efficacy (L929sA [4]) [%] | Activity (Mus musculus [5]) | Activity (L929sA [6]) | Activity (Mus musculus [8])
1 |  | CC1=C(C)C(=O)O[C@@H]([C@](C)(O)[C@H]2CC[C@H]3[C@@H]4[C@@H]5O[C@@H]5[C@@]5(O)CC=CC(=O)[C@]5(C)[C@H]4CC[C@]23C)C1 [WITHANOLIDE A] | 4.30 | inactive | inactive |  |  |  | 
2 | Active | CC1=C(CO)C(=O)O[C@@H]([C@@H](C)[C@H]2CC[C@H]3[C@@H]4C[C@H]5O[C@]56[C@@H](O)C=CC(=O)[C@]6(C)[C@H]4CC[C@]23C)C1 [WITHAFERIN A] | 6.60 | Active | Active | 95 | Active | Active | Active
3 |  | CC1=C(CO)C(=O)OC([C@@H](C)C2CCC3C4C(CC[C@@]32C)[C@@]2(C)C(=O)C=CC[C@]2(O)[C@H]2O[C@@H]42)C1 (some centres not stated) | 4.05 | inactive | inactive |  |  |  | 
4 |  | C=C1C(=O)O[C@@H]2C[C@@H](C)[C@@H]3C=CC(=O)[C@@]3(C)[C@@H](O)[C@H]12 [HELENALIN] | 5.60 |  |  |  |  |  | 
5 |  | C[C@@H]1C[C@H]2[C@@H]3CCC4=CC(=O)C=C[C@]4(C)[C@@]3(F)[C@@H](O)C[C@]2(C)[C@@]1(O)C(=O)CO |  |  |  |  | Active |  | Active

— ChEMBL document CHEMBL1156424, “Withaferin a strongly elicits IkappaB kinase beta hyperphosphorylation concomitant with potent inhibition of its kinase activity” (J Biol Chem, 2007)
